Consider eight molecules from ChEMBL document CHEMBL3397023, “Synthesis and evaluation of multi-functional NO-donor/insulin-secretagogue derivatives for the treatment of type II diabetes and its cardiovascular complications” (Bioorg Med Chem, 2015).

Calls of active or inactive are those of the source. The rule behind the calls is not given here.

Test [1] has as its system Aorta. In words: Vasorelaxant activity in Wistar rat endothelium-denuded aortic ring assessed as reduction of KCl-induced contraction. The class given is functional, tissue-based. The procedure, abridged: (§1)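 Rat aortic rings were pre-contracted with KCl 30 mM and exposed to cumulative test concentrations. Potency: pIC50, the negative log of the concentration halving KCl-induced tone. Efficacy: Emax, the maximal relaxation at the highest concentration tested. Both given as mean ± SEM.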

For test [2], the system named is Aorta. Nature of the test: Maximal vasorelaxant activity in Wistar rat endothelium-denuded aortic ring assessed as reduction of KCl-induced contraction at 30 uM relative to control. The class given is functional. The procedure, abridged: as §1
The test system of test [3] is Rattus norvegicus. In words: Hypoglycemic activity in STZ-treated Wistar rat diabetic model at 50 mg/kg, ip after 10 mins treated with 1 g/kg, ip glucose. The class given is functional, organism-based. Further details: dose 50 mg/kg. The essentials:
(§2)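 Male Wistar rats (250–300 g) made diabetic with streptozotocin 50 mg/kg ip (fasting glycemia 100–150 mg/dl at day 4), fasted 24 h, then dosed ip. Glucose 1 g/kg ip was given 10 min later. Blood glucose was read by tail puncture with a glucometer at 0, 15, 30, 45, 60, 90 and 120 min, and AUC was calculated. Vehicle normoglycemic rats served as reference.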

Test [4] concerns Rattus norvegicus. Nature of the test: Hypoglycemic activity in STZ-treated Wistar rat diabetic model at 75.8 mg/kg, ip after 10 mins treated with 1 g/kg, ip glucose. The class given is functional, organism-based. Further details: dose 75.8 mg/kg. The procedure, abridged: as §2
Test [5] has as its system Rattus norvegicus. Nature of the test: Cardio-protective anti-ischemic activity in STZ-treated Wistar rat heart assessed as reduction in ischemic area at 18.2 mg/kg, ip for 7 days followed by treatment hearts submitted to 30 mins ischemia measured after 120 mins of reperfusion. The class given is functional, organism-based. More on the design: dose 18.2 mg/kg. The procedure, abridged: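 STZ-diabetic male Wistar rats (50 mg/kg ip; fasting glycemia 100–150 mg/dl) dosed ip daily for 7 days from day 11, with vehicle normoglycemic rats as reference. Langendorff hearts: 30 min equilibration, 30 min ischemia, 120 min reperfusion. Then 2 mm left-ventricle slices were stained with triphenyltetrazolium chloride, and damaged area was measured by planimetry as % of whole area. Mean ± SEM.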

The subject of test [6] is Rattus norvegicus. In words: Cardio-protective anti-ischemic activity in STZ-treated Wistar rat heart assessed as recovery of functional parameter at 18.2 mg/kg, ip for 7 days followed by treatment hearts submitted to 30 mins ischemia measured after 120 mins of reperfusion. The class given is organism-based. Further details: dose 18.2 mg/kg. The procedure, abridged:
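Male Wistar rats (250–300 g) given streptozotocin 50 mg/kg ip; those with fasting glycemia 100–150 mg/dl at day 4 were used. From day 11, daily ip dosing for 7 days, with vehicle-treated normoglycemic rats as reference. Hearts were taken under heparin and pentobarbital, Langendorff-perfused, equilibrated 30 min, then 30 min ischemia and 120 min reperfusion. Read-out: RPP recovery %, mean ± SEM.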

By IC50 is commonly meant the concentration that inhibits the measured activity by half. As usually defined, the Emax is the size of the effect at its maximum, as opposed to the concentration needed. As to `CCOc1cc(CC(=O)N[C@@H](CC(C)C)c2ccccc2N2CCCCC2)ccc1C(=O)OCc1ccc(CO[N+](=O)[O-])cc1`, in test [1], the IC50 is 8.13 µM. For the same molecule, the Emax at 30 µM in test [2] is 94%.

On to `CC(C)[C@H]1CC[C@H](C(=O)N[C@H](Cc2ccccc2)C(=O)O)CC1`, for which, in test [3], the result was Active.

Turning to `CCOc1cc(CC(=O)N[C@@H](CC(C)C)c2ccccc2N2CCCCC2)ccc1C(=O)OCc1ccc(C(C)O[N+](=O)[O-])cc1` (stereo partly specified), the IC50 in test [1] is 5.01 µM. Moreover, in test [2], the Emax at 30 µM is 84%.

Consider `CC(O[N+](=O)[O-])c1ccc(COC(=O)[C@@H](Cc2ccccc2)NC(=O)[C@H]2CC[C@H](C(C)C)CC2)cc1` (stereo partly specified), for which the IC50 in test [1] was 23.4 µM. In addition, the Emax at 30 µM in test [2] stood at 58%.

Take `CCOc1cc(CC(=O)N[C@@H](CC(C)C)c2ccccc2N2CCCCC2)ccc1C(=O)OCc1cccc(C(C)O[N+](=O)[O-])c1` (stereo partly specified): the Emax at 30 µM in test [2] is 26%.

Turning to `CCOc1cc(CC(=O)N[C@@H](CC(C)C)c2ccccc2N2CCCCC2)ccc1C(=O)OCc1cccc(CO[N+](=O)[O-])c1`, the IC50 in test [1] was 13.2 µM. The Emax at 30 µM in test [2] amounted to 79%.

With `CC(C)[C@H]1CC[C@H](C(=O)N[C@H](Cc2ccccc2)C(=O)OCc2ccc(CO[N+](=O)[O-])cc2)CC1`, the IC50 in test [1] is 5.01 µM. For the same molecule, the outcome in test [4], in test [5] and in test [6] was Active. Further, the Emax at 30 µM in test [2] is 93%.

As for `CC(C)[C@H]1CC[C@H](C(=O)N[C@H](Cc2ccccc2)C(=O)OCc2cccc(CO[N+](=O)[O-])c2)CC1`, the Emax at 30 µM in test [2] worked out at 45%.
